Consider 4 molecules from ChEMBL document CHEMBL1140717, “Acridine-based agents with topoisomerase II activity inhibit pancreatic cancer cell proliferation and induce apoptosis” (J Med Chem, 2008).

Test [1] concerns MIA PaCa-2. The test can be described thus: Growth inhibition of human MiaPaCa2 cells after 72 hrs by MTT assay. The format is functional, cell-based. To be noted: MIA PaCa-2, 72 h. Put shortly: (§1)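 Cells maintained in DMEM with 10% fetal calf serum plus L-glutamine, then exposed over 72 h to a range of compound concentrations. Viability read by MTT; percent growth inhibition determined and IC50 estimated from the MTT data.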

Test [2] can be described thus: Growth inhibition of human SU86.86 cells after 72 hrs by MTT assay. The note with it: SU.86.86, 72 h. The format is functional, cell-based. Put shortly: as §1
Background: Tetrazolium dyes change colour on reduction, which living cells bring about.

Test [3] has as its system BXPC-3. The test can be described thus: Growth inhibition of human BXPC3 cells after 72 hrs by MTT assay. The format is functional, cell-based. To be noted: BXPC-3, 72 h. In short, it runs like this:
as §1

Test [4] has as its system MIA PaCa-2. The test can be described thus: Cell cycle arrest in human MiaPaCa2 cells assessed as accumulation at G1 phase at 15 uM after 36 hrs. The format is functional. In short, it runs like this:
(§2)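 Cells grown in DMEM with 10% fetal calf serum and L-glutamine, then exposed to diluent or compound at 15 µM final for 36 h. Fixed in 50% ethanol, rehydrated, RNase-treated and stained with 50 µg/mL propidium iodide in 0.1% sodium citrate. Flow cytometry (≥20 000 events per sample) gave the percentage of cells in G1, S and G2/M.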

Test [5] deals with MIA PaCa-2. The test can be described thus: Cell cycle arrest in human MiaPaCa2 cells assessed as accumulation at S phase at 15 uM after 36 hrs. In kind it is functional. In short, it runs like this:
as §2

Test [6] deals with MIA PaCa-2. The test can be described thus: Cell cycle arrest in human MiaPaCa2 cells assessed as accumulation at G2/M phase at 15 uM after 36 hrs. In kind it is functional. In short, it runs like this: as §2
A short description of test [7]: Cell cycle arrest in human SU86.86 cells assessed as accumulation at G1 phase at 15 uM after 36 hrs. The format is functional, cell-based. The note with it: SU.86.86. In short, it runs like this:
as §2

A short description of test [8]: Cell cycle arrest in human SU86.86 cells assessed as accumulation at S phase at 15 uM after 36 hrs. The format is functional, cell-based. To be noted: SU.86.86. In short, it runs like this: as §2
A short description of test [9]: Cell cycle arrest in human SU86.86 cells assessed as accumulation at G2/M phase at 15 uM after 36 hrs. To be noted: SU.86.86. The format is functional, cell-based. In short, it runs like this: as §2
Test [10] concerns BXPC-3. The experiment in a line: Cell cycle arrest in human BXPC3 cells assessed as accumulation at G1 phase at 15 uM after 36 hrs. The format is functional. Put shortly:
as §2

The test system of test [11] is BXPC-3. The test can be described thus: Cell cycle arrest in human BXPC3 cells assessed as accumulation at S phase at 15 uM after 36 hrs. In kind it is functional. In short, it runs like this:
as §2

The test system of test [12] is BXPC-3. The test can be described thus: Cell cycle arrest in human BXPC3 cells assessed as accumulation at G2/M phase at 15 uM after 36 hrs. In kind it is functional. Put shortly: as §2
Test [13] deals with MIA PaCa-2. The test can be described thus: Induction of apoptosis in human MiaPaCa2 cells at 25 uM after 48 hrs. In kind it is functional.
Test [14] relates to SU.86.86. The experiment in a line: Induction of apoptosis in human SU86.86 cells at 25 uM after 48 hrs. The format is functional.
In test [15] the test system is BXPC-3. The experiment in a line: Induction of apoptosis in human BXPC3 cells at 25 uM after 48 hrs. The format is functional. Put shortly:
(§3)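 BXPC-3 cells exposed to diluent or compound for 48 h, then collected and nuclei stained with Hoechst. Three hundred nuclei per field scored as apoptotic when the nucleus was fragmented into multiple discrete fragments; result expressed as percentage of cells in apoptosis.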

The test system of test [16] is MIA PaCa-2. The experiment in a line: Induction of apoptosis in human MiaPaCa2 cells at 15 uM after 48 hrs. The format is functional.
Test [17] has as its system SU.86.86. The test can be described thus: Induction of apoptosis in human SU86.86 cells at 15 uM after 48 hrs. In kind it is functional.
The test system of test [18] is BXPC-3. The test can be described thus: Induction of apoptosis in human BXPC3 cells at 15 uM after 48 hrs. The format is functional. Put shortly:
as §3

Test [19] deals with MIA PaCa-2. The experiment in a line: Induction of apoptosis in human MiaPaCa2 cells at 50 uM after 48 hrs. In kind it is functional.
For test [20], the system named is SU.86.86. The experiment in a line: Induction of apoptosis in human SU86.86 cells 50 uM after 48 hrs. The format is functional.
For test [21], the system named is BXPC-3. The experiment in a line: Induction of apoptosis in human BXPC3 cells 50 uM after 48 hrs. The format is functional. In short, it runs like this: as §3

Take `CN1CCN(C(=O)c2ccc3c(NC4CCN(Cc5ccccc5)CC4)c4ccccc4nc3c2)CC1`: the IC50 – broadly, the midpoint of a concentration-inhibition curve – in the test with MIA PaCa-2 [1] was found to be 1 µM; in test [2], 6 µM; in the test with BXPC-3 [3], 7 µM. Also, the Activity is 28% in the test with MIA PaCa-2 [4]; 52% in the test on MIA PaCa-2 [5]; 20% in the test on MIA PaCa-2 [6]; 53% in test [7]; 29% in test [8]; 18% in [9]. The Activity in the test on BXPC-3 [10] was determined as 77%; with BXPC-3 [11], 16%; in the test with BXPC-3 [12] it was 7%; in the test with MIA PaCa-2 [13] it was 36%; in the test on SU.86.86 [14], 30%; in the test with BXPC-3 [15] it was 52%.
Turning to `CN1CCN(C(=O)c2ccc3c(NCCc4c[nH]c5ccccc45)c4ccccc4nc3c2)CC1`, the IC50 is 6 µM with MIA PaCa-2 [1], 8 µM in test [2] and 12 µM in the test with BXPC-3 [3]. Further, the Activity with MIA PaCa-2 [4] is 29%; in the test with MIA PaCa-2 [5], 51%; in the test with MIA PaCa-2 [6], 20%; in test [7] it was 50%; in [8], 26%; in test [9], 24%. For the same molecule, the Activity was 81% in the test with BXPC-3 [10]; 12% in the test with BXPC-3 [11]; 7% with BXPC-3 [12]; 20% in the test on MIA PaCa-2 [16]; 34% in the test with SU.86.86 [17]; 44% with BXPC-3 [18].
With `CN1CCN(C(=O)c2cccc3c(NCCc4c[nH]c5ccccc45)c4ccccc4nc23)CC1`, the concentration for half-maximal inhibition (IC50) worked out at 4 µM in the test with MIA PaCa-2 [1] and 10 µM in [2]. In addition, the Activity with MIA PaCa-2 [4] came to 32%; in the test with MIA PaCa-2 [5] it was 47%; in the test on MIA PaCa-2 [6] it was 21%; in test [7] it was 56%; in test [8], 27%; in [9] it was 17%. For the same molecule, the Activity came to 83% with BXPC-3 [10]; 10% with BXPC-3 [11]; 7% with BXPC-3 [12]; 29% with MIA PaCa-2 [19]; 23% in the test on SU.86.86 [20]; 32% with BXPC-3 [21].
For the molecule `CCN(CC)C(=O)c1ccc2c(NCCc3c[nH]c4ccccc34)c3ccccc3nc2c1`, the IC50 is 11 µM in the test on MIA PaCa-2 [1], 10 µM in test [2] and 14 µM with BXPC-3 [3]. Also, the Activity with MIA PaCa-2 [4] worked out at 32%; with MIA PaCa-2 [5], 50%; in the test with MIA PaCa-2 [6], 18%; in test [7], 60%; in [9], 16%; with BXPC-3 [10], 76%. Besides, the Activity in the test on BXPC-3 [11] amounted to 20%; with BXPC-3 [12] it was 4%; with MIA PaCa-2 [16] it was 42%; with SU.86.86 [17], 17%; in the test on BXPC-3 [18], 40%.
